Results on 3 compounds are retold here after ChEMBL document CHEMBL4425125, “Development of a Dual-Acting Antibacterial Agent (TNP-2092) for the Treatment of Persistent Bacterial Infections” (J Med Chem, 2016).

In brackets after ≈: the same amount, converted by molar mass.

For assay [1], the system named is Staphylococcus aureus. Description: Antimicrobial activity against Staphylococcus aureus isogenic forms expressing rpoB H481Y and parC S80F mutant. It is filed as functional. In a few lines:
(§1)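 MIC (μg/mL) on otherwise isogenic derivatives of S. aureus ATCC 29213 that carry the rifamycin-resistance allele rpoB H481Y and/or the quinolone-resistance alleles parC S80F and gyrA S84L. The wild-type parent is the reference strain. MICs were determined both by agar dilution and by broth dilution, tested side by side on the same panel.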

Assay [2] deals with DNA gyrase (Staphylococcus aureus) (UniProt P0A0K8+P20831).
Assay [3] concerns Staphylococcus aureus.
The test system of assay [4] is Staphylococcus aureus. Put plainly: Bactericidal activity against methicillin-resistant Staphylococcus aureus 67-0. Format: functional.
The target in assay [5] is Topoisomerase IV (Staphylococcus aureus) (UniProt P0C1U9+P0C1S7).
Assay [6] deals with DNA topoisomerase 2-alpha (Homo sapiens) (UniProt P11388).
In assay [7] the test system is Staphylococcus aureus. Description: Antimicrobial activity against Staphylococcus aureus isogenic forms expressing parC S80F mutant. It is filed as functional. In a few lines:
as §1

Assay [8] concerns Staphylococcus aureus. Put plainly: Antimicrobial activity against methicillin-resistant Staphylococcus aureus 67-0. Format: functional.
Assay [9] concerns Staphylococcus aureus. Description: Antimicrobial activity against Staphylococcus aureus isogenic forms expressing gyrA S84L mutant. Format: functional.
Assay [10] relates to Staphylococcus aureus. Description: Antimicrobial activity against Staphylococcus aureus isogenic forms expressing rpoB H481Y and gyrA S84L mutant. Format: functional.
Assay [11] has as its system Staphylococcus aureus. Put plainly: Antimicrobial activity against Staphylococcus aureus isogenic forms expressing rpoB H481Y/gyrA S84L/parC S80F mutant. It is filed as functional. In outline:
as §1

Assay [12] concerns Staphylococcus aureus. Description: Antimicrobial activity against wild type Staphylococcus aureus. Format: functional.
Assay [13] relates to Staphylococcus aureus. Put plainly: Antimicrobial activity against Staphylococcus aureus isogenic forms expressing gyrA S84L and parC S80F mutant. Format: functional. In outline:
as §1

Assay [14] concerns Staphylococcus aureus. Put plainly: Antimicrobial activity against Staphylococcus aureus isogenic forms expressing rpoB H481Y mutant. Format: functional.
The subject of assay [15] is Staphylococcus epidermidis. Put plainly: Antimicrobial activity against methicillin-resistant Staphylococcus epidermidis clinical isolates by broth dilution method. Format: functional.
For assay [16], the system named is Staphylococcus epidermidis. Put plainly: Antimicrobial activity against methicillin-sensitive Staphylococcus epidermidis clinical isolates by broth dilution method. It is filed as functional.
A short description of assay [17]: Inhibition of wild type Staphylococcus aureus RNA polymerase assessed as reduction in RNA product formation.
Assay [18] relates to Staphylococcus aureus. Description: Antimicrobial activity against methicillin-sensitive Staphylococcus aureus clinical isolates by broth dilution method. It is filed as functional. Background: Dilution methods test growth across graded concentrations, often in twofold steps.
The test system of assay [19] is Staphylococcus aureus. Put plainly: Antimicrobial activity against methicillin-resistant Staphylococcus aureus clinical isolates by broth dilution method. It is filed as functional.
Another assay deals with Streptococcus pneumoniae. Put plainly: Antimicrobial activity against Streptococcus pneumoniae clinical isolates by broth dilution method. It is filed as functional.
The nature of assay [20]: Inhibition of RIF-resistant Staphylococcus aureus RNA polymerase RpoB H481Y mutant assessed as reduction in RNA product formation.
For the next assay, the system named is Streptococcus agalactiae. Put plainly: Antimicrobial activity against Streptococcus agalactiae clinical isolates by broth dilution method. It is filed as functional.
The next assay has as its system Streptococcus pyogenes. Put plainly: Antimicrobial activity against Streptococcus pyogenes clinical isolates by broth dilution method. Format: functional.

For the compound `O=C(O)c1cn(C2CC2)c2cc(N3CCNCC3)c(F)cc2c1=O` [CIPROFLOXACIN], the minimal inhibitory concentration (MIC) with Staphylococcus aureus [1] and with Staphylococcus aureus [7] was 2 µg/mL (≈ 6.04 µM) each time. Also, the CC50 in assay [2] is 5 µM; in the assay on Staphylococcus aureus [3] it was 31 µM; in [5], 0.4 µM; in assay [6], over 150 µM. The compound also came in with an MBC in the assay with Staphylococcus aureus [4] of 16 µg/mL (≈ 48.3 µM).
Regarding `C[C@H]1COc2c(N3CCN(C)CC3)c(F)cc3c(=O)c(C(=O)O)cn1c23.C[C@H]1COc2c(N3CCN(C)CC3)c(F)cc3c(=O)c(C(=O)O)cn1c23.O` [LEVOFLOXACIN], the MIC with Staphylococcus aureus [8] was 2 µg/mL; with Staphylococcus aureus [9] it was 0.25 µg/mL; in the assay on Staphylococcus aureus [1], 1 µg/mL; against Staphylococcus aureus [10] it was 0.25 µg/mL; against Staphylococcus aureus [11], 8 µg/mL; against Staphylococcus aureus [12], 0.25 µg/mL. The minimum inhibitory concentration (MIC) stood at 8 µg/mL against Staphylococcus aureus [13], 0.25 µg/mL against Staphylococcus aureus [14] and 1 µg/mL against Staphylococcus aureus [7]. The compound further displayed an MBC against Staphylococcus aureus [4] of 2 µg/mL.
For the compound `CO[C@H]1/C=C/O[C@@]2(C)Oc3c(C)c(O)c4c(O)c(c(/C=N/N5CCN(C)CC5)c(O)c4c3C2=O)NC(=O)/C(C)=C\C=C\[C@H](C)[C@H](O)[C@@H](C)[C@@H](O)[C@@H](C)[C@H](OC(C)=O)[C@@H]1C` [RIFAMPIN], the minimum inhibitory concentration (MIC) entry was “>=0.004 - 4 ug ml-1” in assay [15]; 0.008 µg/mL (≈ 0.00972 µM) against Staphylococcus aureus [8]; 0.008 µg/mL (≈ 0.00972 µM) in the assay with Staphylococcus aureus [9]; over 250 µg/mL against Staphylococcus aureus [1]; 0.008 to 4 µg/mL (≈ 0.00972 to 4.86 µM) against Staphylococcus aureus [19]; over 250 µg/mL in the assay on Staphylococcus aureus [10]. For the same compound, the minimal inhibitory concentration (MIC) with Streptococcus pneumoniae is 0.12 to 1 µg/mL (≈ 0.146 to 1.22 µM); in the assay with Staphylococcus aureus [11] it was over 250 µg/mL; with Streptococcus agalactiae, 0.03 to 2 µg/mL (≈ 0.0365 to 2.43 µM); with Staphylococcus aureus [12], 0.008 µg/mL (≈ 0.00972 µM); in the assay with Staphylococcus aureus [13] it was 0.008 µg/mL (≈ 0.00972 µM); with Staphylococcus aureus [14], over 250 µg/mL. In addition, the minimum inhibitory concentration (MIC) against Staphylococcus aureus [7] was determined as 0.008 µg/mL (≈ 0.00972 µM). The MIC50 in assay [15] (Staphylococcus epidermidis) worked out at 0.015 µg/mL (≈ 0.0182 µM); in [16] it was 0.015 µg/mL (≈ 0.0182 µM); with Staphylococcus aureus [18], 0.015 µg/mL (≈ 0.0182 µM); with Staphylococcus aureus [19], 0.015 µg/mL (≈ 0.0182 µM); against Streptococcus pneumoniae, 0.25 µg/mL (≈ 0.304 µM); against Streptococcus agalactiae, 0.12 µg/mL (≈ 0.146 µM). This compound also gave an MIC50 against Streptococcus pyogenes of 0.06 µg/mL (≈ 0.0729 µM). For the same compound, the MIC90 in assay [15] (Staphylococcus epidermidis) was over 4 µg/mL; in assay [16] it was 0.015 µg/mL (≈ 0.0182 µM); against Staphylococcus aureus [18], 0.015 µg/mL (≈ 0.0182 µM); with Staphylococcus aureus [19], 0.015 µg/mL (≈ 0.0182 µM); in the assay with Streptococcus pneumoniae it was 0.25 µg/mL (≈ 0.304 µM); in the assay on Streptococcus agalactiae, 0.12 µg/mL (≈ 0.146 µM). In addition, in the assay with Streptococcus pyogenes, the MIC90 amounted to 0.12 µg/mL (≈ 0.146 µM). Moreover, the half-maximal inhibitory concentration (IC50) in [17] was 0.015 µM; in [20], over 25 µM. The compound further returned a minimum bactericidal concentration (MBC) against Staphylococcus aureus [4] of 2 µg/mL (≈ 2.43 µM).

By MIC is commonly meant the lowest concentration that inhibits growth of the organism. By MBC is commonly meant the smallest concentration meeting the test's criterion for killing. Lower therefore signals greater bactericidal potency. By MIC50 is commonly meant an inhibitory concentration at the 50% level, which refers to growth in some studies and to a panel of isolates in others. Usually MIC90 stands for an inhibitory concentration at the 90% level, which refers to growth in some studies and to a panel of isolates in others. A word on the IC50: it is the concentration needed to halve the response being measured.
